Activity calls are given as the source filed them. The rule behind the calls is not given here.
Assays:
[1] = target: T1, Glucose-dependent insulinotropic receptor (Rattus norvegicus, UniProt Q7TQN8); assay: Agonist activity at rat GPR119 by melanophore assay; type: functional
T1 sequence (Q7TQN8 whole entry): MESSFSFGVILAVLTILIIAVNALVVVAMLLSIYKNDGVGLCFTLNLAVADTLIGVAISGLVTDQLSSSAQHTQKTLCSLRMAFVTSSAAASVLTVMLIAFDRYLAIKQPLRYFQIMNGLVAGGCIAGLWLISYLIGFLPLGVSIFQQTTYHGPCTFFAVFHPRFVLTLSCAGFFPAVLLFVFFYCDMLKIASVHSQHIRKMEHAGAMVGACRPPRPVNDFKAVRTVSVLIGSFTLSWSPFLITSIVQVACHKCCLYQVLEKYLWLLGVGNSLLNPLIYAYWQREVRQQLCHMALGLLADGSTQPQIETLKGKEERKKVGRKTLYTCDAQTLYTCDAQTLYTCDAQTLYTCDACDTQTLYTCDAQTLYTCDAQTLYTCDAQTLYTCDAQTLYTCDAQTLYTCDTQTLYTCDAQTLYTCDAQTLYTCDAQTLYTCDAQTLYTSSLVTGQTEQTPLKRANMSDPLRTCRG
In short: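 Agonist EC50 measured in melanophores transfected with the human or rat GPR119 receptor sequence. Values are means of multiple determinations (n).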

[2] = Aqueous solubility of the compound; type: physicochemical; details: buffer
Rattus norvegicus [3] = assay: Antidiabetic activity in po dosed Sprague-Dawley rat assessed as oral glucose tolerance; type: functional; details: read-out: MED
In short: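 SD rats were fasted 3–16 h, and compound was given po at −30 min after a tail-nick glucose reading. At time 0, glucose 3 g/kg po (6 ml/kg) was given. Glucometer readings were taken at 0, 30, 60 and 120 min. Each rat was used twice, one week apart.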

Mus musculus = assay: Antidiabetic activity in po dosed C57/BL6 mouse assessed as oral glucose tolerance; type: functional; details: read-out: MED
In short: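 C57/BL6 mice were handled twice and fasted 3–16 h. Compound was given 0–30 min before the first sample. At time 0 a glucose bolus ([…] as printed, po) was given. Tail-nick glucose was read by glucometer at 0, 20, 40, 60 and 120 min.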

[4] = Plasma protein binding in female cynomolgus monkey; type: ADME, cell-free, Macaca fascicularis; details: read-out: PPB
[5] = Plasma protein binding in male cynomolgus monkey; type: ADME, cell-free, Macaca fascicularis; details: read-out: PPB
[6] = Plasma protein binding in human; type: ADME, cell-free; details: read-out: PPB
[7] = Plasma protein binding in female rat; type: ADME, cell-free; details: read-out: PPB (converted)
[8] = Plasma protein binding in male rat; type: ADME, cell-free; details: read-out: PPB (converted)
Cytochrome P450 2C9 = Cytochrome P450 2C9 (Homo sapiens, UniProt P11712); assay: Inhibition of CYP2C9; type: ADME
Cytochrome P450 2C9, sequence (P11712 whole entry): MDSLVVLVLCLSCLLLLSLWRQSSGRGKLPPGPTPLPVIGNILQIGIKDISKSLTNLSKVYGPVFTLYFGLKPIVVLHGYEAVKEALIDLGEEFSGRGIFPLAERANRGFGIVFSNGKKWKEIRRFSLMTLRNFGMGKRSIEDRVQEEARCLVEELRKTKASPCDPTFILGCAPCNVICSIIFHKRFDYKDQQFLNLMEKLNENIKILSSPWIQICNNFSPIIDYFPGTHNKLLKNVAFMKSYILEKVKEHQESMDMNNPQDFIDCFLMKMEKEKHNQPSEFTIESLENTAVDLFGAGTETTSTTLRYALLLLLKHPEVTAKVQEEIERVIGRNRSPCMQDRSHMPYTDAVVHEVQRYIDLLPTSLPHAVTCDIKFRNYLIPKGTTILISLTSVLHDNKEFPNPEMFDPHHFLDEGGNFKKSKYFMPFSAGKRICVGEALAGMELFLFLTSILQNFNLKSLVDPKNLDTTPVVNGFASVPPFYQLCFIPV
In short: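 Inhibition constant (Ki) determined in human hepatic microsomes.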

Caco-2 = assay: Apparent permeability across human Caco2 cells; type: ADME, cell-based
Salmonella typhimurium = assay: Mutagenic activity in Salmonella Typhimurium; type: toxicity, organism-based; details: salmonella enterica subsp. enterica serovar typhimurium
[9] = Mutagenic activity in mouse lymphoma; type: toxicity
[10] = Mutagenic activity in mouse micronuclei; type: toxicity
[11] = target: Voltage-gated inwardly rectifying potassium channel KCNH2 (Homo sapiens, UniProt Q12809); assay: Inhibition of human ERG by patch clamp assay
Voltage-gated inwardly rectifying potassium channel KCNH2, sequence (Q12809 whole entry): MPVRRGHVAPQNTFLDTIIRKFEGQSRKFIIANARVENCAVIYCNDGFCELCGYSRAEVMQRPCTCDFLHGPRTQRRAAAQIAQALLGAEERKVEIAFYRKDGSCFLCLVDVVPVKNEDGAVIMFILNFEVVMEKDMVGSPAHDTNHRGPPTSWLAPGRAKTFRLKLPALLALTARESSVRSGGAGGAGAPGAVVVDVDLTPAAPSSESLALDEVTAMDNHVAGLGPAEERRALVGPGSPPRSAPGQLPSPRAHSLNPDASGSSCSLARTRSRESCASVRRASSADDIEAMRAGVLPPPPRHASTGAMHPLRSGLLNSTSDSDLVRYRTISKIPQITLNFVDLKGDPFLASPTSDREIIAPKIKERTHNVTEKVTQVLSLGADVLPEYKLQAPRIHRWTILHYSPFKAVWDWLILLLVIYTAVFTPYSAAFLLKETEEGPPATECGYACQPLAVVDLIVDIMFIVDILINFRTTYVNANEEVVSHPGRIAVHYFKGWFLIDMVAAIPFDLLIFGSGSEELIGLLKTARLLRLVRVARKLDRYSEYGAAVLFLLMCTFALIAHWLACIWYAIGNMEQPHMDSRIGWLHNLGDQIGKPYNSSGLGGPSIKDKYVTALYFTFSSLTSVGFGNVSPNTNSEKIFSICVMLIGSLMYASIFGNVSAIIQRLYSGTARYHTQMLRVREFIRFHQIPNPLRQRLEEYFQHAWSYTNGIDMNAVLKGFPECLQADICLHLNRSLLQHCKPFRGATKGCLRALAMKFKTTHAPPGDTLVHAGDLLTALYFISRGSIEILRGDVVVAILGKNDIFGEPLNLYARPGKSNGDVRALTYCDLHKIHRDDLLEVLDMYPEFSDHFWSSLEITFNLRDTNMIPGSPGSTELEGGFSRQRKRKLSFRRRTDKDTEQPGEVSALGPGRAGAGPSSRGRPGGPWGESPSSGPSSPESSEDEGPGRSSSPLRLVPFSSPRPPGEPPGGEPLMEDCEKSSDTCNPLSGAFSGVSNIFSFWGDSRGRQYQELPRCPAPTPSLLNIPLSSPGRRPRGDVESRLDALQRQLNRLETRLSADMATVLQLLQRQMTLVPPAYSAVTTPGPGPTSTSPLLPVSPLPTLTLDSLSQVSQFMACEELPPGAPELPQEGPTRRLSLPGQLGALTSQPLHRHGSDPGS

Rattus norvegicus [12] = assay: Antidiabetic activity in hyperglycemic Sprague-Dawley rat model assessed as glucose dependent insulin release at 0.08 mg/kg/min, iv; type: functional, organism-based
In short: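 Hyperglycemic clamp in male SD rats fasted overnight. After 1 h of baseline glucose and insulin sampling, vehicle or compound was infused into the jugular vein for 2 h. Glucose was clamped at 100 mg/dl for hours 1–2, then raised to 300 mg/dl for hour 3 by a 30% glucose bolus and variable infusion. Plasma insulin was followed.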

[13] = Tmax in po dosed mouse; type: ADME, organism-based; details: in vivo
[14] = Tmax in po dosed Sprague-Dawley rat; type: ADME, organism-based; details: in vivo
[15] = Tmax in po dosed cynomolgus monkey; type: ADME, organism-based, Macaca fascicularis; details: in vivo
[16] = Tmax in po dosed dog; type: ADME, organism-based, Canis lupus familiaris; details: in vivo
[17] = Oral bioavailability in mouse; type: ADME, organism-based; details: in vivo
[18] = Oral bioavailability in Sprague-Dawley rat; type: ADME, organism-based; details: in vivo
[19] = Oral bioavailability in cynomolgus monkey; type: ADME, organism-based, Macaca fascicularis; details: in vivo
[20] = Oral bioavailability in dog; type: ADME, organism-based, Canis lupus familiaris; details: in vivo
Cynomolgus monkey = assay: Volume of distribution at steady state in po dosed cynomolgus monkey; type: ADME, organism-based, Macaca fascicularis; details: in vivo
Rattus norvegicus [21] = assay: Volume of distribution at steady state in po dosed Sprague-Dawley rat; type: ADME, organism-based; details: in vivo
[22] = Elimination half life in iv dosed mouse; type: ADME, organism-based; details: in vivo, read-out: beta t1/2 (converted)
[23] = Elimination half life in iv dosed Sprague-Dawley rat; type: ADME, organism-based; details: in vivo, read-out: beta t1/2 (converted)
[24] = Elimination half life in iv dosed cynomolgus monkey; type: ADME, organism-based, Macaca fascicularis; details: in vivo, read-out: beta t1/2 (converted)
[25] = Elimination half life in iv dosed dog; type: ADME, organism-based, Canis lupus familiaris; details: in vivo, read-out: beta t1/2 (converted)
Rattus norvegicus [26] = assay: Antidiabetic activity in ZDF rat assessed as blood glucose level at 30 mg/kg, po measured on day 56; type: functional
In short: (§1)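 Male ZDF rats, 6 weeks old, baseline weight 200–250 g, were split into 3 groups by fed body weight and blood glucose. They received vehicle (100% PEG400) or compound daily for 56 days, n = 5–7 per group. Blood glucose and HbA1c were determined on days 1, 31 and 56, and body weight gain was recorded. Results are mean ± standard error.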

Rattus norvegicus [27] = assay: Antidiabetic activity in ZDF rat assessed as glycated hemoglobin level at 30 mg/kg, po measured on day 1; type: functional; in short: as §1
Rattus norvegicus [28] = assay: Antidiabetic activity in ZDF rat assessed as glycated hemoglobin level at 30 mg/kg, po measured on day 56; type: functional; in short: as §1
Rattus norvegicus [29] = assay: Antidiabetic activity in ZDF rat assessed as blood glucose level at 10 mg/kg, po measured on day 56; type: functional; in short: as §1
Rattus norvegicus [30] = assay: Antidiabetic activity in ZDF rat assessed as glycated hemoglobin level at 10 mg/kg, po measured on day 1; type: functional; in short: as §1
Rattus norvegicus [31] = assay: Antidiabetic activity in ZDF rat assessed as glycated hemoglobin level at 10 mg/kg, po measured on day 56; type: functional; in short: as §1
Rattus norvegicus [32] = assay: Antidiabetic activity in ZDF rat assessed as body weight gain at 10 mg/kg, po measured on day 56; type: functional; in short: as §1
Rattus norvegicus [33] = assay: Antidiabetic activity in ZDF rat assessed as body weight gain at 30 mg/kg, po measured on day 56; type: functional; in short: as §1
Rattus norvegicus [34] = assay: Antidiabetic activity in ZDF rat assessed as glycated hemoglobin level at 30 mg/kg, po measured on day 31
Rattus norvegicus [35] = assay: Antidiabetic activity in ZDF rat assessed as glycated hemoglobin level at 10 mg/kg, po measured on day 31

Compound: CC(C)OC(=O)N1CCC(Oc2ncnc3c2cnn3-c2ccc(S(C)(=O)=O)cc2F)CC1
- EC50 [1]: 33 nM
- solubility [2]: soluble
- minimal effective dose (Rattus norvegicus [3]): 10 mg/kg
- minimal effective dose (Mus musculus): 3 mg/kg
- fraction unbound [4]: ≤ 0.01
- fraction unbound [5]: ≤ 0.01
- fraction unbound [6]: ≤ 0.01
- fraction unbound [7]: 0.034
- fraction unbound [8]: 0.07
- Ki (Cytochrome P450 2C9): 100 nM
- permeability (Caco-2): permeable
- Activity (Salmonella typhimurium): Non-toxic
- Activity [9]: Non-toxic
- Activity [10]: Non-toxic
- IC50 [11]: 3000 nM
- Activity (Rattus norvegicus [12]): Active
- Tmax [13]: ≤ 120 min
- Tmax [14]: ≤ 120 min
- Tmax [15]: ≤ 120 min
- Tmax [16]: 360 min
- bioavailability [17]: 44%
- bioavailability [18]: 44%
- bioavailability [19]: 44%
- bioavailability [20]: 22%
- Vdss (Cynomolgus monkey): 0.1 L/kg
- Vdss (Rattus norvegicus [21]): 2.6 L/kg
- half-life [22]: 48 min
- half-life [23]: 48 min
- half-life [24]: 48 min
- half-life [25]: 48 min
- Activity (Rattus norvegicus [26]): 105.2 mg/dL
- Activity (Rattus norvegicus [27]): 3.4%
- Activity (Rattus norvegicus [28]): 4.7%
- Activity (Rattus norvegicus [29]): 359.3 mg/dL
- Activity (Rattus norvegicus [30]): 3.5%
- Activity (Rattus norvegicus [31]): 8.2%
- Activity (Rattus norvegicus [32]): 224.9 g
- Activity (Rattus norvegicus [33]): 204.2 g
- Activity (Rattus norvegicus [34]): 5.2%
- Activity (Rattus norvegicus [35]): 7.3%
